Data set [1] has as its target T1, Nucleotide-binding oligomerization domain-containing protein 1 (Homo sapiens) (UniProt Q9Y239).
T1 sequence (whole entry): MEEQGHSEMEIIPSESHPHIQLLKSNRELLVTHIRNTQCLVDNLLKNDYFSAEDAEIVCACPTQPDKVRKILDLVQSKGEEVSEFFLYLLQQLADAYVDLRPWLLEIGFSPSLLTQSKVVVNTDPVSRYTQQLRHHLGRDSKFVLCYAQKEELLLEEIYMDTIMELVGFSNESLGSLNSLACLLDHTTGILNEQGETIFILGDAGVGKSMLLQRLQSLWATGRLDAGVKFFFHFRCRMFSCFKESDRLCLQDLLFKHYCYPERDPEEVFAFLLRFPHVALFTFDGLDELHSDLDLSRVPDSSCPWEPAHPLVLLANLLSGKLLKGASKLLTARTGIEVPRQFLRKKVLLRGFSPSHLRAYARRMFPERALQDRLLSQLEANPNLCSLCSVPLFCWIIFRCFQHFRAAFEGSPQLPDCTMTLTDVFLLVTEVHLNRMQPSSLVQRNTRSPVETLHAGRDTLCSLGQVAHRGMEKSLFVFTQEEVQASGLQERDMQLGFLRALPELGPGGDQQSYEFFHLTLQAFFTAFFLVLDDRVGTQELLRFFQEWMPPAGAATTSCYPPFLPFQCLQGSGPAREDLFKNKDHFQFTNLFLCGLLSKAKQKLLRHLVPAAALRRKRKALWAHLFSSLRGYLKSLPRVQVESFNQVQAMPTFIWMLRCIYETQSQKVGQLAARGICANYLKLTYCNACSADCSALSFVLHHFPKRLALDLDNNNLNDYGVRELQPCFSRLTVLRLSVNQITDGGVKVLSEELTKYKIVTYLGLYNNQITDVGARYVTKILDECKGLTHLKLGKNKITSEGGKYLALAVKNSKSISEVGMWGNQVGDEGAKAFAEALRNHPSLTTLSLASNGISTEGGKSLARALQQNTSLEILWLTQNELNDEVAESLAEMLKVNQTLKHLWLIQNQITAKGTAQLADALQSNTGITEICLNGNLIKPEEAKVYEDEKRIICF
In words: Antagonist activity at human NOD1 expressed in HEK-Blue cells assessed as inhibition of C12-iE-DAP-stimulated cell activation at 10 uM preincubated for 3 hrs followed by C12-iE-DAP addition measured after 20 hrs by SEAP reporter gene assay. The format is cell-based. An outline of the steps:
(§1)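 HEK-Blue hNOD1 or hNOD2 cells preincubated with compound 3 h, then stimulated 20 h with C12-iE-DAP 50 ng/mL (NOD1) or MDP 100 ng/mL (NOD2); SEAP in supernatant quantified. Primary screen at 10 μM, hits repeated in triplicate; IC50 from dose-response, mean ± SD (n = 3), only for compounds reaching ≥50% inhibition at the screening concentration.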
(In general: A reporter such as luciferase makes a cellular process visible.)

The target of data set [2] is T1, Nucleotide-binding oligomerization domain-containing protein 1 (Homo sapiens). Kind of data set: Antagonist activity at human NOD1 expressed in HEK-blue cells assessed as inhibition of C12-iE-DAP-stimulated cell activation at 5 uM preincubated for 3 hrs followed by C12-iE-DAP addition measured after 20 hrs by SEAP reporter gene assay. The format is cell-based.
Data set [3] addresses T2, Nucleotide-binding oligomerization domain-containing protein 1 (Homo sapiens, UniProt Q9Y239).
T2 sequence (Q9Y239 whole entry): T1 sequence (whole entry)
In words: Antagonist activity at human NOD1 expressed in HEK-blue cells assessed as inhibition of C12-iE-DAP-stimulated cell activation preincubated for 3 hrs followed by C12-iE-DAP addition measured after 20 hrs by SEAP reporter gene assay. It is filed as cell-based. An outline of the steps: as §1

Data set [4] can be described thus: Cytotoxicity against HEK-Blue cells by SRB assay. It is filed as cell-based. As to conditions: human. (In SRB staining, fixed cells bind dye roughly in proportion to their protein.)
For data set [5], the target named is T3, Nucleotide-binding oligomerization domain-containing protein 2 (Homo sapiens, UniProt Q9HC29). In words: Antagonist activity at human NOD2 expressed in HEK-Blue cells assessed as inhibition of MDP-stimulated cell activation at 10 uM preincubated for 3 hrs followed by MDP addition measured after 20 hrs by SEAP reporter gene assay. The format is cell-based. An outline of the steps:
as §1

Data set [6] addresses T3, Nucleotide-binding oligomerization domain-containing protein 2. Kind of data set: Antagonist activity at human NOD2 expressed in HEK-Blue cells assessed as inhibition of MDP-stimulated cell activation at 5 uM preincubated for 3 hrs followed by MDP addition measured after 20 hrs by SEAP reporter gene assay. It is filed as cell-based.
Data set [7] shares this target. Kind of data set: Antagonist activity at human NOD2 expressed in HEK-Blue cells assessed as inhibition of MDP-stimulated cell activation preincubated for 3 hrs followed by MDP addition measured after 20 hrs by SEAP reporter gene assay. The format is cell-based. The method, boiled down: as §1
The test system of data set [8] is Lewis lung carcinoma cell line. In words: Antitumor activity against mouse LLC cells implanted in C57BL/6 mouse assessed as tumor weight inhibition at 12 mg/kg, iv administered every 4 days measured 11 days after tumor implantation. It is filed as functional, organism-based.
For data set [9], the target named is T1, Nucleotide-binding oligomerization domain-containing protein 1 (Homo sapiens). Kind of data set: Inhibition of NOD1 in human PBMC-derived macrophages assessed as reduction in C12-iE-DAP-stimulated IL6 mRNA expression at 1 uM preincubated for 1 hr followed by C12-iE-DAP stimulation for 90 mins by RT-qPCR analysis. An outline of the steps: (§2)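 Human CD14+ monocytes from donor PBMC, differentiated 7 days with M-CSF 20 ng/mL to macrophages; 1.0 × 10^6 cells pretreated 1 h with compound (final 0.1% DMSO), then C12-iE-DAP 500 ng/mL or MDP 5 μg/mL for 90 min. IL-6/TNF-α mRNA by qRT-PCR, normalized to GAPDH; stimulated response set to 100%.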
(Quantitative PCR measures a nucleic acid by following its amplification.)

Data set [10] shares this target. In words: Inhibition of NOD1 in human PBMC-derived macrophages assessed as reduction in C12-iE-DAP-stimulated TNFalpha mRNA expression at 1 uM preincubated for 1 hr followed by C12-iE-DAP stimulation for 90 mins by RT-qPCR analysis. The method, boiled down: as §2

Molecules are shown by their SMILES. Calls of active or inactive are those of the source. The rule behind the calls is not given here.

The inhibition is the share of the control response that was lost under treatment. Broadly, the IC50 is the concentration needed to halve the response being measured.

T3 sequence (Q9HC29 whole entry, the tested form may be a part): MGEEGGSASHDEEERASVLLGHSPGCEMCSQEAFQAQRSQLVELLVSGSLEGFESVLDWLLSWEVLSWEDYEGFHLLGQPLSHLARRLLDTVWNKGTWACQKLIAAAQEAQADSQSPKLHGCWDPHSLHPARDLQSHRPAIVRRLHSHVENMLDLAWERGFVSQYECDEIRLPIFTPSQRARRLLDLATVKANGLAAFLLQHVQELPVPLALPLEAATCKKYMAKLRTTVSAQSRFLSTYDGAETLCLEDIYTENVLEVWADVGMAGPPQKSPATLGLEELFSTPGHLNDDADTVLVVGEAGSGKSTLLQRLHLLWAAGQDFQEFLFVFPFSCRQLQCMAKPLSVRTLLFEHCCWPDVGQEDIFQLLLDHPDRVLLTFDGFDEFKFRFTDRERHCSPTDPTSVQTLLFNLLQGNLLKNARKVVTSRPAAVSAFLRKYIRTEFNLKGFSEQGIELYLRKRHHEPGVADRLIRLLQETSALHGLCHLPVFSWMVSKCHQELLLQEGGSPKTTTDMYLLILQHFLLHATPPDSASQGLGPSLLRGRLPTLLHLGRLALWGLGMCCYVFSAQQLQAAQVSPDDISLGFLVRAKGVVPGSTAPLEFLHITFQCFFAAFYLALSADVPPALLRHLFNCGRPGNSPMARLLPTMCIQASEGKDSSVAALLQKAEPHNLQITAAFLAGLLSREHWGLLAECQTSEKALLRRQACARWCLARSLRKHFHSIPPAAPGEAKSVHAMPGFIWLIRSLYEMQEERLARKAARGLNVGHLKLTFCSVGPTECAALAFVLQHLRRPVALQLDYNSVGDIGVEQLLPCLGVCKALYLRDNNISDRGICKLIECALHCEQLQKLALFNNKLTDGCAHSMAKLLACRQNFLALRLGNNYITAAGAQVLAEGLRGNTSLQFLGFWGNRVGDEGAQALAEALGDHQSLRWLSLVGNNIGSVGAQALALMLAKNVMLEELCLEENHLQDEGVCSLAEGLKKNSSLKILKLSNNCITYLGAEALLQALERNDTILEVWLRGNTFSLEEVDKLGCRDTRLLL

Consider `CN(C)c1cccc(Oc2cc3c(cc2NC(=O)COCc2ccc(C(F)(F)F)cc2)NC(=O)[C@@H](CCC(=O)N2CCC(F)(F)CC2)NC3=O)c1`, for which the inhibition in [1] worked out at 90.9%; in data set [2] it was 91.2%; in data set [5] it was 94.8%; in [6], 92.8%. The IC50 in data set [3] was determined as 0.43 µM; in data set [7], 0.81 µM. Besides, in [4], the Activity entry was “Toxic”.

For `CN(C)c1cccc(Oc2cc3c(cc2NC(=O)COCc2ccccc2)NC(=O)[C@@H](CCC(=O)NC(C)(C)C)NC3=O)c1`, the inhibition in data set [1] was 87.6%; in data set [2] it was 80.3%; in [5] it was 92.1%; in data set [6], 80.3%. The IC50 in data set [3] stood at 1.11 µM; in [7], 2.27 µM.

On to `COC(=O)CC[C@H]1NC(=O)c2cc(Oc3cccc(N(C)C)c3)c(NC(=O)COCc3cccc(F)c3)cc2NC1=O`, for which the inhibition worked out at 89.8% in data set [1], 83.9% in [2], 82.9% in data set [5] and 67% in data set [6]. For the same molecule, the IC50 worked out at 1.37 µM in data set [3] and 4.02 µM in [7].

In the case of `CN(C)c1cccc(Oc2cc3c(cc2NC(=O)COCc2ccc(C(F)(F)F)cc2)NC(=O)[C@@H](CCC(=O)N2CCC(F)CC2)NC3=O)c1`, the inhibition stood at 92.6% in [1], 90.2% in [2], 94.7% in data set [5] and 91.7% in data set [6]. In addition, the IC50 in data set [3] is 0.58 µM; in [7] it was 0.42 µM. Besides, in [4], the Activity result is given as “Toxic”.

Turning to `CC(=O)O[C@H]1C(=O)[C@@]2(C)[C@H]([C@H](OC(=O)c3ccccc3)[C@]3(O)C[C@H](OC(=O)[C@H](O)[C@@H](NC(=O)c4ccccc4)c4ccccc4)C(C)=C1C3(C)C)[C@]1(OC(C)=O)CO[C@@H]1C[C@@H]2O`, the TGI entry in data set [8] is “inactive”.

On to `COC(=O)CC[C@H]1NC(=O)c2cc(Oc3ccc(Cl)c(N(C)C)c3)c(NC(=O)COCc3ccc(Cl)cc3)cc2NC1=O`, for which the inhibition in data set [1] worked out at 55.1%; in data set [2], 71.8%; in data set [5], 79%; in data set [6], 82.2%. Also, the IC50 stood at 1.55 µM in [3] and 1.02 µM in data set [7].

On to `CCN(CC)C(=O)CC[C@H]1NC(=O)c2cc(Oc3cccc(N(C)C)c3)c(NC(=O)COCc3ccccc3)cc2NC1=O`, for which the inhibition in [1] was 80.8%; in data set [2] it was 80.5%; in [5], 76.9%; in data set [6], 60.8%. Also, the IC50 in data set [3] was 1.27 µM; in data set [7], 3.41 µM.

For `COC(=O)CC[C@H]1NC(=O)c2cc(Oc3cccc(N(C)C)c3)c(NC(=O)COCc3ccc(F)cc3)cc2NC1=O`, the inhibition in data set [1] was determined as 46.4%; in [2] it was 73.7%; in data set [5], 71.4%; in [6] it was 63.1%. In addition, the concentration for half-maximal inhibition (IC50) in data set [3] was 2.36 µM; in data set [7], 3.1 µM.

Consider `COC(=O)CC[C@H]1NC(=O)c2cc(Oc3cccc(N(C)C)c3)c(NC(=O)COCc3ccccc3)cc2NC1=O`, for which the inhibition came out at 70.4% in data set [1] and 69.1% in data set [5]. Moreover, the Activity result in [4] was “Non-Toxic”.

Consider `COC(=O)CC[C@H]1NC(=O)c2cc(Oc3cccc(N4CCCC4)c3)c(NC(=O)COCc3ccc(Cl)cc3)cc2NC1=O`, for which the inhibition is 86.6% in data set [1], 80.9% in data set [2], 94% in data set [5] and 86% in [6]. Besides, the IC50 in data set [3] came out at 1.39 µM; in data set [7], 1.5 µM.

With `COC(=O)CC[C@H]1NC(=O)c2cc(Oc3cccc(N(C)C)c3)c(NC(=O)COCc3ccc(F)c(F)c3)cc2NC1=O`, the inhibition was 89% in data set [1], 83.7% in [2], 91.2% in [5] and 83.5% in data set [6]. For the same molecule, the IC50 in data set [3] came to 1.16 µM; in data set [7] it was 1.7 µM.

`COC(=O)CC[C@H]1NC(=O)c2cc(Oc3cccc(N(C)C)c3)c(NC(=O)COCc3ccc(Cl)cc3)cc2NC1=O`: the inhibition in [1] is 90.6%; in [2] it was 90.7%; in data set [5], 90.7%; in [6], 86.3%. Also, the IC50 turned out to be 0.61 µM in [3] and 1.24 µM in data set [7].

`Nc1nc2ccccc2n1S(=O)(=O)c1ccc(Cl)cc1`: the inhibition entry in [9] and in data set [10] was “Active” in each case.

These data come from ChEMBL document CHEMBL4014339, “Discovery of 1,4-Benzodiazepine-2,5-dione (BZD) Derivatives as Dual Nucleotide Binding Oligomerization Domain Containing 1/2 (NOD1/NOD2) Antagonists Sensitizing Paclitaxel (PTX) To Suppress Lewis Lung Carcinoma (LLC) Growth in Vivo” (J Med Chem, 2017).
